In publication PMC5049450 (Journal of Clinical Pharmacology, 2015):
Where two headings read alike, the source gives them in different places.

Key:
[1] = patients with advanced solid tumors, cited from earlier work
[2] = increased solubility at low pH; cited from earlier work
[3] = rats; cited from earlier work
[4] = test system: plasma protein; conditions: across species; independent of drug concentration; cited from earlier work
[5] = cited from earlier work
[6] = Safety assessment; assay type: in vivo, human
Outline: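 Noncancer Child–Pugh mild, moderate or severe hepatic impairment subjects (6 per group) and 13 healthy controls received one oral test-compound dose after an overnight fast. Safety was monitored throughout through adverse events, clinical laboratory tests, ECGs and physical examinations. Adverse events were graded by NCI-CTCAE v4.03 and relationship to drug was recorded. Safety follow-up was on day 31.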

[7] = test system: CYP3A; conditions: phase‐1 oxidative metabolism; cited from earlier work
[8] = healthy volunteers, cited from earlier work
[9] = cited from earlier work; remark: listed apart in the source
[10] = assay type: in vivo, human; set-up: AUC∞, unbound buparlisib GMR (90%CI) / Cmax, total buparlisib GMR (90%CI) / Cmax, unbound buparlisib GMR (90%CI): unit not given beside the values; conditions: for increase in Cmax compared with normal hepatic function / increase in buparlisib exposure (AUC∞) compared with normal hepatic function: total buparlisib
Outline: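 After a single oral dose following an overnight fast, K3EDTA blood was drawn predose and at 0.5–336 h. Samples were centrifuged at 1500 g for 10 min at 3–5 °C and plasma stored at –70 °C. Plasma levels were measured by validated LC-MS/MS after solid-phase extraction with a stable-labelled internal standard. Parameters were derived by noncompartmental analysis and compared by ANOVA of log-transformed values, with hepatic function as the fixed effect.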

[11] = moderate‐hepatic‐function group
[12] = coadministration with ritonavir
[13] = linear regression, severe hepatic impairment relative to control group (1.6 vs 1.0), not statistically significant
[14] = linear regression, severe hepatic impairment relative to control group (29.7 g/L vs 45.2 g/L), not statistically significant
[15] = mild hepatic impairment versus normal hepatic function group, 30 mg
[16] = moderate hepatic impairment versus normal hepatic function group, 30 mg

## Nc1cc(C(F)(F)F)c(-c2cc(N3CCOCC3)nc(N3CCOCC3)n2)cn1 [buparlisib]
[1]; following multiple doses
  increases in Cmax and AUC0–24 with dose: approximately dose‐proportional
[1]
  time of maximum plasma concentrations postdose: 1 to 4 h
[2]
  solubility: soluble
[3]
  dose eliminated renally: 20–30%
[4]
  plasma protein binding: 79–85%
[5]
  maximum tolerated dose: 100 mg/day
[6]; all subjects
  subjects with QTcF >450 milliseconds: Eight subjects
  subjects with QTcF increase of >30 milliseconds from baseline: Six subjects
[6]; mild‐hepatic‐function group
  subjects with QTcF increase of >30 milliseconds from baseline: 2
[6]; moderate hepatic impairment, grade‐1 prolonged QTcF, grade‐1 hypertension
  subjects reporting treatment‐related AEs: 2 subjects
[6]; [11]
  subjects with QTcF >450 milliseconds: 4
  subjects with QTcF increase of >30 milliseconds from baseline: 2
[6]; normal hepatic function, grade‐1 dizziness, grade‐1 dermatitis acneiform
  subjects reporting treatment‐related AEs: 2 subjects
[6]; normal‐hepatic‐function group
  subjects with QTcF increase of >30 milliseconds from baseline: 2
[6]; severe hepatic impairment, grade‐2 thrombocytopenia
  subjects reporting treatment‐related AEs: 1 subject
[6]; severe‐hepatic‐function group
  subjects with QTcF >450 milliseconds: 4
[6]; single oral 30 mg, all subjects (N = 31)
  deaths during the study: no deaths
[6]; single oral 30‐mg dose, subjects with and without hepatic impairment
  tolerability: well tolerated
[7]
  estimated fraction metabolized by CYP3A: > 0.9
[8]; buparlisib with ritonavir
  apparent clearance: 3.27 L/h
  elimination half‐life (T1/2): 71.6 h
[8]; buparlisib without ritonavir
  apparent clearance: 5.37 L/h
  elimination half‐life (T1/2): 53.3 h
[8]; [12]
  increase in Cmax geometric mean ratio: 19%
  increase in buparlisib exposure (AUC∞): 73%
[9]
  permeability: highly permeable
[10]; human, plasma, po, 30 mg, AUC∞, geometric mean (CV%), single oral 30 mg, fasted, normal hepatic function (n = 13)
  AUC(0-inf): 6010 ng·h/mL
[10]; human, plasma, po, 30 mg, Cmax, geometric mean (CV%), single oral 30 mg, fasted, normal hepatic function (n = 13)
  Cmax: 221 ng/mL
[10]; human, plasma, po, 30 mg, T1/2, geometric mean (CV%), single oral 30 mg, fasted, normal hepatic function (n = 13)
  half-life: 53 h
[10]; human, plasma, po, 30 mg, Tmax, median (range), single oral 30 mg, fasted, normal hepatic function (n = 13)
  Tmax: 1 h
[10]; human, plasma, po, 30 mg, Vz/F, geometric mean (CV%), single oral 30 mg, fasted, normal hepatic function (n = 13)
  Vd/F: 381 L
[10]; [13]
  increase in AUC∞ associated with higher (52%) INR: 15%
  increase in Cmax associated with higher (52%) INR: 11%
[10]; [14]
  increase in AUC∞ associated with lower (34%) baseline albumin level: 26%
  increase in Cmax associated with lower (34%) baseline albumin level: 15%
[10]; [15]
  AUC∞, unbound buparlisib GMR (90%CI): 1.17 (0.84, 1.64)
  Cmax, total buparlisib GMR (90%CI): 1.26 (1.00, 1.58)
  Cmax, unbound buparlisib GMR (90%CI): 1.28 (0.99, 1.64)
[10]; mild hepatic impairment
  increase in Cmax compared with normal hepatic function: 26%
  increase in buparlisib exposure (AUC∞) compared with normal hepatic function: 16%
[10]; [16]
  AUC∞, unbound buparlisib GMR (90%CI): 1.18 (0.84, 1.65)
  Cmax, total buparlisib GMR (90%CI): 1.08 (0.87, 1.36)
  Cmax, unbound buparlisib GMR (90%CI): 1.12 (0.87, 1.44)
[10]; moderate hepatic impairment
  increase in Cmax compared with normal hepatic function: 8%
  increase in buparlisib exposure (AUC∞) compared with normal hepatic function: 14%
[10]; severe hepatic impairment versus normal hepatic function group, 30 mg
  Cmax, total buparlisib GMR (90%CI): 1.45 (1.15, 1.81)
[10]; severe hepatic impairment
  increase in Cmax compared with normal hepatic function: 45%
  increase in buparlisib exposure (AUC∞) compared with normal hepatic function: 20%
[10]; single oral 30 mg, fasted, mild hepatic impairment, Child–Pugh A (n = 6)
  CL/F, geometric mean (CV%): 4.3 (46) L/h
[10]; single oral 30 mg, fasted, moderate hepatic impairment, Child–Pugh B (n = 6)
  CL/F, geometric mean (CV%): 4.4 (62) L/h
[10]; single oral 30 mg, fasted, normal hepatic function (n = 13)
  CL/F, geometric mean (CV%): 5.0 (37) L/h
[10]; single oral 30 mg, fasted, severe hepatic impairment, Child–Pugh C (n = 6)
  CL/F, geometric mean (CV%): 4.2 (41) L/h
[10]; single oral 30 mg, subjects with or without hepatic impairment
  secondary absorption peak, time postdose: approximately 24 hours
